According to ChEMBL document CHEMBL1125451, “Structure-activity studies of a novel bicyclic oxytocin antagonist” (J Med Chem, 1992):
The source made the active and inactive calls. No cut-off for these calls is given here. Numbered stars: 1 amine (or outer) side, 2 acyl side, 3 side chain; on linkers, the order of the positions; unused ones are H or OH. Bridge positions count the residues as written; N and C are the ends. Square brackets hold non-standard residues; d marks the D form. Peptide text beside a SMILES is read from it. * marks the point of attachment. X1 = CC(C)(CC(=O)[*:1])S[*:2]; Mpa = O=C(O)CCS; For = O=C*

Experiments:
Rattus norvegicus [1] = assay: In vivo pressor activity by vasopressin assay in rats(inactive up to dose 2*10e-2); type: functional
Rattus norvegicus [2] = assay: (§1) In vivo oxytocin antagonistic activity […] was determined by galactogogic assay; type: functional
Rattus norvegicus [3] = assay: (§2) In vivo pressor activity by vasopressin assay in rats; type: functional
Rattus norvegicus [4] = assay: In vivo pressor activity by vasopressin assay in rats; o = inactive up to dose 2*10e-2; type: functional, organism-based
Rattus norvegicus [5] = species on record: Rattus norvegicus; assay: In vitro oxytocin antagonistic activity against rat uterine strips; o = inactive up to dose 2*10e-2; type: functional
Procedure, shortened: (§3)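 Isolated uterine strips from Wistar rats estrogenized 24-48 h beforehand, tested in Munsick's solution by the Holton method. Cumulative oxytocin dose-response curves were constructed, with antagonist added to the bath 1 min before the oxytocin curve was started. Antagonism expressed as pA2.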

Rattus norvegicus [6] = species on record: Rattus norvegicus; assay: In vitro oxytocin antagonistic activity against rat uterine strips; type: functional; conditions: read-out: pA2 (converted); procedure, shortened: as §3
Oxytocin receptor = biological target: T1, Oxytocin receptor (Rattus norvegicus, UniProt P70536); assay: In vitro Oxytocin receptor antagonistic activity against rat uterine strips; type: functional; conditions: read-out: pA2 (converted); procedure, shortened: as §3
T1 sequence (P70536 whole entry): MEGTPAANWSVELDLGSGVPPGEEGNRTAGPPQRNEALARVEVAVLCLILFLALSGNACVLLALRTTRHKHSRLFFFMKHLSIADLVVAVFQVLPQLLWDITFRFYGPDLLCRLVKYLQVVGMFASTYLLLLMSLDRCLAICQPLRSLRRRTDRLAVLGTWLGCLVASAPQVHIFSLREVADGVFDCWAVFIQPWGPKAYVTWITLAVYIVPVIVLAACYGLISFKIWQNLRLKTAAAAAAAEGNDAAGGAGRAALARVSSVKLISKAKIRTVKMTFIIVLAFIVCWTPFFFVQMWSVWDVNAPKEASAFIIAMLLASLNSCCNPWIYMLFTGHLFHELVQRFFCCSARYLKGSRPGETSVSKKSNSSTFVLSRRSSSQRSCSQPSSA

Rattus norvegicus [7] = assay: as §2; type: functional, organism-based; conditions: read-out: pA2 (converted)
Rattus norvegicus [8] = assay: as §1; type: functional, organism-based; conditions: read-out: pA2 (converted)

| Structure (SMILES) | Activity (Rattus norvegicus [2]) [IU mg-1] | Activity (Rattus norvegicus [3]) [IU mg-1] | other results |
| --- | --- | --- | --- |
| CC[C@H](C)[C@@H]1NC(=O)[C@H](Cc2ccc(O)cc2)NC(=O)[C@@H](N)C(C)(C)SSC[C@@H](C(=O)N2CCC[C@H]2C(=O)N[C@@H](CC(C)C)C(=O)NCC(N)=O)NC(=O)[C@H](CC(N)=O)NC(=O)[C@H](CCC(N)=O)NC1=O |  |  | Activity (Rattus norvegicus [1]): 0 IU mg-1 |
| CC[C@H](C)[C@@H]1NC(=O)[C@H](Cc2ccc(O)cc2)NC(=O)CCSSC[C@@H](C(=O)N2CCC[C@H]2C(=O)N[C@@H](CC(C)C)C(=O)NCC(N)=O)NC(=O)[C@H](CC(N)=O)NC(=O)[C@H](CCC(N)=O)NC1=O | 541 | 1.44 |  |
| CC[C@H](C)[C@@H]1NC(=O)[C@H](Cc2ccc(O)cc2)NC(=O)CCSSC[C@@H](C(=O)N2CCC[C@H]2C(=O)N[C@@H](CCCCNC=O)C(=O)NCC(N)=O)NC(=O)[C@H](CC(N)=O)NC(=O)[C@H](CCC(=O)O)NC1=O | 8 |  |  |
| CC[C@H](C)[C@@H]1NC(=O)[C@H](Cc2ccc(O)cc2)NC(=O)CCSSC[C@@H](C(=O)N2CCC[C@H]2C(=O)N[C@@H](CCCCNC=O)C(=O)NCC(N)=O)NC(=O)[C@H](CC(N)=O)NC(=O)[C@H](CCC(N)=O)NC1=O | 517 | 101.6 |  |
| CC[C@H](C)[C@@H]1NC(=O)[C@H](Cc2ccc(O)cc2)NC(=O)CCSSC[C@@H](C(=O)N2CCC[C@H]2C(=O)N[C@@H](CCCCN)C(=O)NCC(N)=O)NC(=O)[C@H](CC(N)=O)NC(=O)[C@H](CCC(N)=O)NC1=O | 272 | 368 |  |
| CC[C@H](C)[C@@H]1NC(=O)[C@H](Cc2ccc(O)cc2)NC(=O)CCSSC[C@@H](C(=O)N2CCC[C@H]2C(=O)N[C@@H](CCCCN)C(=O)NCC(N)=O)NC(=O)[C@H](CC(N)=O)NC(=O)[C@H](CCC(=O)O)NC1=O | 9.1 | 0.1 |  |
| CC[C@@H](C)[C@@H]1NC(=O)[C@@H](Cc2ccc(O)cc2)NC(=O)CCSSC[C@@H](C(=O)N2CCC[C@@H]2C(=O)N[C@@H](CCCCNC=O)C(=O)NCC(N)=O)NC(=O)[C@H](CC(N)=O)NC(=O)[C@@H](CCC(=O)O)NC1=O |  |  | Activity (Rattus norvegicus [4]): inactive; Activity (Rattus norvegicus [5]): inactive |
| CC[C@H](C)[C@@H]1NC(=O)[C@H](Cc2ccc(O)cc2)NC(=O)CC(C)(C)SSC[C@@H](C(=O)N2CCC[C@H]2C(=O)N[C@@H](CCCCNC=O)C(=O)NCC(N)=O)NC(=O)[C@H](CC(N)=O)NC(=O)[C@H](CCC(=O)O)NC1=O (YIENCPK(For)G-NH2; linker N-5 via X1) |  |  | Kb (Rattus norvegicus [6]): 7940 nM |
| CC[C@H](C)[C@@H]1NC(=O)[C@H](Cc2ccc(O)cc2)NC(=O)CC(C)(C)SSC[C@@H](C(=O)N2CCC[C@H]2C(=O)N[C@@H](CCCCN)C(=O)NCC(N)=O)NC(=O)[C@H](CC(N)=O)NC(=O)[C@H](CCC(=O)O)NC1=O (YIENCPKG-NH2; linker N-5 via X1) [listing 1 of 2 here] |  |  | Kb (Oxytocin receptor): 1580 nM |
| CC[C@H](C)[C@@H]1NC(=O)[C@H](Cc2ccc(O)cc2)NC(=O)CC(C)(C)SSC[C@@H](C(=O)N2CCC[C@H]2C(=O)N[C@@H](CCCCN)C(=O)NCC(N)=O)NC(=O)[C@H](CC(N)=O)NC(=O)[C@H](CCC(=O)O)NC1=O (YIENCPKG-NH2; linker N-5 via X1) [listing 2 of 2 here] | <0.01 | 0 |  |
| CC[C@H](C)[C@@H]1NC(=O)[C@H](Cc2ccc(O)cc2)NC(=O)CC(C)(C)SSC[C@@H](C(=O)N2CCC[C@H]2C(=O)N[C@@H](CCCCNC=O)C(=O)NCC(N)=O)NC(=O)[C@H](CC(N)=O)NC(=O)[C@H](CCC(N)=O)NC1=O (YIQNCPK(For)G-NH2; linker N-5 via X1) [listing 1 of 2 here] |  |  | Kb (Rattus norvegicus [6]): 39.8 nM; Kb (Rattus norvegicus [7]): 631 nM |
| CC[C@H](C)[C@@H]1NC(=O)[C@H](Cc2ccc(O)cc2)NC(=O)CC(C)(C)SSC[C@@H](C(=O)N2CCC[C@H]2C(=O)N[C@@H](CCCCNC=O)C(=O)NCC(N)=O)NC(=O)[C@H](CC(N)=O)NC(=O)[C@H](CCC(N)=O)NC1=O (YIQNCPK(For)G-NH2; linker N-5 via X1) [listing 2 of 2 here] | 1.1 |  |  |
| CC[C@H](C)[C@@H]1NC(=O)[C@H](Cc2ccc(O)cc2)NC(=O)CC(C)(C)SSC[C@@H](C(=O)N2CCC[C@H]2C(=O)N[C@@H](CCCCN)C(=O)NCC(N)=O)NC(=O)[C@H](CC(N)=O)NC(=O)[C@H](CCC(N)=O)NC1=O (YIQNCPKG-NH2; linker N-5 via X1) |  |  | Kb (Oxytocin receptor): 16.6 nM |
| CC[C@H](C)[C@@H]1NC(=O)[C@H](Cc2ccc(O)cc2)NC(=O)CC(C)(C)SSC[C@@H](C(=O)N2CCC[C@H]2C(=O)N[C@@H](CC(C)C)C(=O)NCC(N)=O)NC(=O)[C@H](CC(N)=O)NC(=O)[C@H](CCC(N)=O)NC1=O (YIQNCPLG-NH2; linker N-5 via X1) |  |  | Kb (Rattus norvegicus [6]): 115 nM; Kb (Rattus norvegicus [7]): 537 nM |
| CC[C@H](C)[C@@H]1NC(=O)[C@H](Cc2ccc(O)cc2)NC(=O)CCSSC[C@@H]2NC(=O)[C@H](CC(N)=O)NC(=O)[C@H](CCC(=O)NCCCC[C@@H](C(=O)NCC(N)=O)NC(=O)[C@@H]3CCCN3C2=O)NC1=O ([Mpa]YIENCPKG-NH2; disulfide 1-6; lactam 4-8) [listing 1 of 2 here] |  |  | Kb (Rattus norvegicus [8]): 1000 nM; Kb (Oxytocin receptor): 6.31 nM |
| CC[C@H](C)[C@@H]1NC(=O)[C@H](Cc2ccc(O)cc2)NC(=O)CCSSC[C@@H]2NC(=O)[C@H](CC(N)=O)NC(=O)[C@H](CCC(=O)NCCCC[C@@H](C(=O)NCC(N)=O)NC(=O)[C@@H]3CCCN3C2=O)NC1=O ([Mpa]YIENCPKG-NH2; disulfide 1-6; lactam 4-8) [listing 2 of 2 here] |  | 0.1 |  |
| CC[C@H](C)[C@@H]1NC(=O)[C@H](Cc2ccc(O)cc2)NC(=O)[C@@H](N)CSSC[C@@H](C(=O)N2CCC[C@H]2C(=O)N[C@@H](CC(C)C)C(=O)NCC(N)=O)NC(=O)[C@H](CC(N)=O)NC(=O)[C@H](CCC(N)=O)NC1=O [OXYTOCIN] | 450 | 3.1 |  |
